Drawing on ChEMBL document CHEMBL4118021, “Studies of TAK1-centered polypharmacology with novel covalent TAK1 inhibitors” (Bioorg Med Chem, 2017), this text covers Activity and inhibition for three compounds.

The structures appear in SMILES notation. Activity calls are given as the source filed them. The rule behind the calls is not given here.

For assay [1], the target named is Ribosomal protein S6 kinase alpha-3 (Homo sapiens) (UniProt P51812). The experiment in a line: Binding affinity to RPS6KA3 in human NCI-H358 cells at 1 uM by mass spectrometry based pull down assay. In kind it is cell-based.
Assay [2] deals with Plectin (Homo sapiens) (UniProt Q15149). Kind of assay: Binding affinity to PLEC in human NCI-H23 cells at 1 uM by mass spectrometry based pull down assay. Format: cell-based.
Assay [3] addresses T1, Non-receptor tyrosine-protein kinase TNK1 (Homo sapiens) (UniProt Q13470).
T1 sequence (whole entry): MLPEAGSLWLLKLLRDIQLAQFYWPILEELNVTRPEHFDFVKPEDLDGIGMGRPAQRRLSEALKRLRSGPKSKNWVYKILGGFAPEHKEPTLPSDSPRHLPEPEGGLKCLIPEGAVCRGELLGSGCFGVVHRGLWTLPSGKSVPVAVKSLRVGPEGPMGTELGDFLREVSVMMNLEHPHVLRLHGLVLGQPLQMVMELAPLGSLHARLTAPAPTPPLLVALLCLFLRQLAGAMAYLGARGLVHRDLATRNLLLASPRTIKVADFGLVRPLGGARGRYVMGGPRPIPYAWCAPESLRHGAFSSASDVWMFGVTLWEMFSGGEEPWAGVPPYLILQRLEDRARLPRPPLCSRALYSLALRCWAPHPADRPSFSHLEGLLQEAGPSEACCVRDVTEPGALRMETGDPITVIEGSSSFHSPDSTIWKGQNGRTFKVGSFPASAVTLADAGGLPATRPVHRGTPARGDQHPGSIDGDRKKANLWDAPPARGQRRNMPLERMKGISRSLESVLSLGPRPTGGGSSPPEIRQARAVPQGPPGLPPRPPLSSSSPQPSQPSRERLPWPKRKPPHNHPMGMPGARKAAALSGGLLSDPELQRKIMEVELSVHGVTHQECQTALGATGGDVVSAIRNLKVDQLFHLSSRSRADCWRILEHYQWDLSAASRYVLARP
Kind of assay: Binding affinity to TNK1 in human NCI-H358 cells at 1 uM by mass spectrometry based pull down assay. In kind it is cell-based.

Assay [4] concerns the target THO complex subunit 4 (Homo sapiens) (UniProt Q86V81). Kind of assay: Binding affinity to ALYREF in human NCI-H23 cells at 1 uM by mass spectrometry based pull down assay. In kind it is cell-based.
Assay [5] addresses Proteasome adapter and scaffold protein ECM29 (Homo sapiens) (UniProt Q5VYK3). Kind of assay: Binding affinity to KIAA0368 in human NCI-H358 cells at 1 uM by mass spectrometry based pull down assay. In kind it is cell-based.
The target of assay [6] is Glycogen synthase kinase-3 beta (Homo sapiens) (UniProt P49841). Kind of assay: Binding affinity to GSK3B in human NCI-H23 cells at 1 uM by mass spectrometry based pull down assay. In kind it is cell-based.
For assay [7], the target named is 80S Ribosome (Homo sapiens) (UniProt P08865+P42677+P62753+P15880+P23396+P61247+P62701+P22090+P46782+P62081+P62241+P46781+P46783+P62280+P25398+P62277+P62263+P62841+P62244+P62249+P08708+P62269+P39019+P60866+P63220+P62266+P62847+P62851+P62854+P62979+P62857+P62273+P62861+P39023+P36578+P46777+Q02878+P18124+P62424+P62917+P32969+P27635+P62906+P62913+P30050+P26373+P40429+P50914+P61313+P18621+Q07020+Q02543+P84098+P46778+P35268+P62829+P62750+P83731+P61254+P61353+P46776+P46779+P47914+P62888+P62899+P62910+P49207+P42766+P18077+Q9Y3U8+P83881+P61927+P61513+P63173+P62891+P62945+P05388+P05386). The experiment in a line: Binding affinity to RPL23A in human NCI-H358 cells at 1 uM by mass spectrometry based pull down assay. Format: cell-based.

The target of assay [8] is E3 ubiquitin-protein ligase UBR4 (Homo sapiens) (UniProt Q5T4S7). The experiment in a line: Binding affinity to UBR4 in human NCI-H358 cells at 1 uM by mass spectrometry based pull down assay. In kind it is cell-based.
For assay [9], the target named is Phosphoglycerate kinase 1 (Homo sapiens) (UniProt P00558). The experiment in a line: Binding affinity to PGK1 in human NCI-H358 cells at 1 uM by mass spectrometry based pull down assay. In kind it is cell-based.
Assay [10] concerns the target Isocitrate dehydrogenase [NAD] subunit alpha, mitochondrial (Homo sapiens) (UniProt P50213). The experiment in a line: Binding affinity to IDH3A in human NCI-H358 cells at 1 uM by mass spectrometry based pull down assay. In kind it is cell-based.
The target in assay [11] is RNA-binding protein 3 (Homo sapiens) (UniProt P98179). Kind of assay: Binding affinity to RBM3 in human NCI-H23 cells at 1 uM by mass spectrometry based pull down assay. Format: cell-based.
The target in assay [12] is Tubulin alpha-1A chain (Homo sapiens) (UniProt Q71U36). The experiment in a line: Binding affinity to TUBA1A in human NCI-H23 cells at 1 uM by mass spectrometry based pull down assay. Format: cell-based.
The target of assay [13] is Low molecular weight phosphotyrosine protein phosphatase (Homo sapiens) (UniProt P24666). The experiment in a line: Binding affinity to ACP1 in human NCI-H358 cells at 1 uM by mass spectrometry based pull down assay. In kind it is cell-based. In a few lines:
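NCI-H23 or NCI-H358 cells were grown and lysed. Lysates were incubated overnight at 4 °C with 1 μM biotinylated covalent probe or DMSO, then pulled down on streptavidin beads. Proteins were run on polyacrylamide gels and stained with Coomassie. Bands were excised, digested and identified by mass spectrometry.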

The target in assay [14] is Thymidine kinase, cytosolic (Homo sapiens) (UniProt P04183). Kind of assay: Binding affinity to TK1 in human NCI-H358 cells at 1 uM by mass spectrometry based pull down assay. Format: cell-based.
The target in assay [15] is Heterogeneous nuclear ribonucleoproteins A2/B1 (Homo sapiens) (UniProt P22626). Kind of assay: Binding affinity to HNRNPA2B1 in human NCI-H23 cells at 1 uM by mass spectrometry based pull down assay. In kind it is cell-based.
Assay [16] addresses Protein kinase C iota (Homo sapiens) (UniProt P41743). Kind of assay: Inhibition of PKCi in human SKCO1 cells at 1 uM after 4 hrs using biotin labeled DLKLDNVLLDSEGHIK probe by mass-spectrometric analysis relative to control.
The target of assay [17] is Tyrosine-protein kinase JAK1 (Homo sapiens) (UniProt P23458). Kind of assay: Inhibition of JAK1 domain2 in human SKCO1 cells at 1 uM after 4 hrs using biotin labeled IGDFGLTKAIETDKEYYTVK probe by mass-spectrometric analysis relative to control. In kind it is cell-based.
Assay [18] deals with Activated CDC42 kinase 1 (Homo sapiens) (UniProt Q07912). The experiment in a line: Inhibition of ACK in human SKCO1 cells at 1 uM after 4 hrs using biotin labeled TVSVAVKCLKPDVLSQPEAMDDFIR probe by mass-spectrometric analysis relative to control. Format: cell-based.
The target of assay [19] is Ribosomal protein S6 kinase alpha-6 (Homo sapiens) (UniProt Q9UK32). The experiment in a line: Inhibition of human RSK4 (1 to 397 residues) expressed in mammalian expression system assessed as enzyme activity at 10 uM by KINOMEScan assay relative to control. The arrangement: scale not given: the % may be the effect or the level left. In a few lines:
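In vitro ATP-site competition binding assay across a panel of 456 kinases, with compound tested at 1 and 10 μM.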

Sequence of Thymidine kinase, cytosolic (Homo sapiens) (P04183 whole entry): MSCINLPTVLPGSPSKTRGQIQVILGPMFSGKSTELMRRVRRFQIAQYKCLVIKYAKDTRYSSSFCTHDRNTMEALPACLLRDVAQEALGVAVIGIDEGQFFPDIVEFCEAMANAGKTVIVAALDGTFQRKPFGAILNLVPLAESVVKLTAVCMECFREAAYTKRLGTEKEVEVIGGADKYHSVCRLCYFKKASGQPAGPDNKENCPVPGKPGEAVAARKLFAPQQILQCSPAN
Sequence of Heterogeneous nuclear ribonucleoproteins A2/B1 (Homo sapiens) (P22626 whole entry): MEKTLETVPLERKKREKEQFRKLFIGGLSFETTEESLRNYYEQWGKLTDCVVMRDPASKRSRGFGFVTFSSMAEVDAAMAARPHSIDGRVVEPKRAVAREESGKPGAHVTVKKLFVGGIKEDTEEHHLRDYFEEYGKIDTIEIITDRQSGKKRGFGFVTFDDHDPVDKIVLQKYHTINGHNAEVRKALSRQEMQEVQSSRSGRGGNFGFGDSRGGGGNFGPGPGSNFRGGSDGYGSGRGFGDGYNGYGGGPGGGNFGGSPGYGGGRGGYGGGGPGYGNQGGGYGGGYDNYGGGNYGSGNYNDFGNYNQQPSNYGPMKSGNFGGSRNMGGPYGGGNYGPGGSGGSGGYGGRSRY
Sequence of Ribosomal protein S6 kinase alpha-3 (Homo sapiens) (P51812 whole entry): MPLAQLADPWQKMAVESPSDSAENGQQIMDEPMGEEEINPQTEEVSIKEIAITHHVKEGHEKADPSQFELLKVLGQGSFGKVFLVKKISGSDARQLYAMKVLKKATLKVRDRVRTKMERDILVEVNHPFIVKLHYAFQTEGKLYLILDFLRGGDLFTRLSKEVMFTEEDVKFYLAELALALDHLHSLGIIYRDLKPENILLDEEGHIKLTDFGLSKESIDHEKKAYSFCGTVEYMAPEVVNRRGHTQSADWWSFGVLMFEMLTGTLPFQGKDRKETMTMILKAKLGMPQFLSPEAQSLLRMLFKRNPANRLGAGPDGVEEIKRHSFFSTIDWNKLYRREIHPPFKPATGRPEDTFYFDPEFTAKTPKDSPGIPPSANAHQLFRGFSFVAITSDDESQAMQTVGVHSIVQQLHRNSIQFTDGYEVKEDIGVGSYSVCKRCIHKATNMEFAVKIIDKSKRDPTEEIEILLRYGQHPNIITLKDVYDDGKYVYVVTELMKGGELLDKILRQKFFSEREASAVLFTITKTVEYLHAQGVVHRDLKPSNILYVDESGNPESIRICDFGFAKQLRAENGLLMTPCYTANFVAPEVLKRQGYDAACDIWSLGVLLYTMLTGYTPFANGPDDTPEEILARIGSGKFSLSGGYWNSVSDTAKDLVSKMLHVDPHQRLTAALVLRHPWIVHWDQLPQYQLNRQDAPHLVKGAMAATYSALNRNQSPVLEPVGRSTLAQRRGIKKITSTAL
Sequence of Activated CDC42 kinase 1 (Homo sapiens) (Q07912 whole entry, looked up, the tested form may be a part): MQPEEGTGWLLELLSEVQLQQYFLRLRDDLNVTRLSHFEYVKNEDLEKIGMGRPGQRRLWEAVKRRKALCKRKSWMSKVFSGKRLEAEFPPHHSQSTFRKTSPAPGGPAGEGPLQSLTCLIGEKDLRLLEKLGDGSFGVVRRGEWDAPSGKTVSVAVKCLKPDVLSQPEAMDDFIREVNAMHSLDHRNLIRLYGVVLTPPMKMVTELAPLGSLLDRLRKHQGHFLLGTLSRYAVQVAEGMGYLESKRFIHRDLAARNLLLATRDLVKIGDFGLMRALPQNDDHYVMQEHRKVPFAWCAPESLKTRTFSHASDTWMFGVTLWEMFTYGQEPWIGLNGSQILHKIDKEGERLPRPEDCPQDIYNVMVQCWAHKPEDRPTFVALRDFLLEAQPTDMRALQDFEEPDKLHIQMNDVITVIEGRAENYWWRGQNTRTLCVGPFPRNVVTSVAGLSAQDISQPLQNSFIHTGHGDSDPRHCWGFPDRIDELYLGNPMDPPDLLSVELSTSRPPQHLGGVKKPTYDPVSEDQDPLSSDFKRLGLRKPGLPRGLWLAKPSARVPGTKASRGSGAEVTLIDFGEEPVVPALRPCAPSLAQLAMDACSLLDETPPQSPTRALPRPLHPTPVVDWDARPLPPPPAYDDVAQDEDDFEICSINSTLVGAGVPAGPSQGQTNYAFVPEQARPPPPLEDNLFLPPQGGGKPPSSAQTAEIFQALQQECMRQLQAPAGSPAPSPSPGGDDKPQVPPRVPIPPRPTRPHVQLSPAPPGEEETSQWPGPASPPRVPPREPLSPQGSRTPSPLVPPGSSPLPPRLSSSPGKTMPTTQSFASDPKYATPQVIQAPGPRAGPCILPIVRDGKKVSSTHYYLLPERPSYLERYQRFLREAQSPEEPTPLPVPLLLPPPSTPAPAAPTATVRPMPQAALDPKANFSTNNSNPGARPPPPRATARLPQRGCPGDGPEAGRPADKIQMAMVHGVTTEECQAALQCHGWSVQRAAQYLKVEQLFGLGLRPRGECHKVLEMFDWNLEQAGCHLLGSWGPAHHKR
Sequence of Phosphoglycerate kinase 1 (Homo sapiens) (P00558 whole entry): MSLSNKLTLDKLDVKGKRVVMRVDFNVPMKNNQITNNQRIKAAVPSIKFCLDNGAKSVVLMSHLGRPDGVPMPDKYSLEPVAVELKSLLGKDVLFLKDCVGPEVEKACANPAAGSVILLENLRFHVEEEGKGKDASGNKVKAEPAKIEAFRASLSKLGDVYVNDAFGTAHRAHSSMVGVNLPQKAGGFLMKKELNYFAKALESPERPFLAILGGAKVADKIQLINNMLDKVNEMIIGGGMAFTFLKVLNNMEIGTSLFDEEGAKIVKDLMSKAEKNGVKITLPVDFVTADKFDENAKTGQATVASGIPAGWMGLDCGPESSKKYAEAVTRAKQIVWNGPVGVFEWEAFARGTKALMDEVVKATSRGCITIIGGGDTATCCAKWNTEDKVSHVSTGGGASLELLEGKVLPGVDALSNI
Sequence of RNA-binding protein 3 (Homo sapiens) (P98179 whole entry): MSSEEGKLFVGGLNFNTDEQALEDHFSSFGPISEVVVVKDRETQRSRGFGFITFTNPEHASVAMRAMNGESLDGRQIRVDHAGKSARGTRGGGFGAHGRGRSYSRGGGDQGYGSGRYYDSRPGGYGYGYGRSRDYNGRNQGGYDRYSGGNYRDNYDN
Sequence of Tubulin alpha-1A chain (Homo sapiens) (Q71U36 whole entry, looked up): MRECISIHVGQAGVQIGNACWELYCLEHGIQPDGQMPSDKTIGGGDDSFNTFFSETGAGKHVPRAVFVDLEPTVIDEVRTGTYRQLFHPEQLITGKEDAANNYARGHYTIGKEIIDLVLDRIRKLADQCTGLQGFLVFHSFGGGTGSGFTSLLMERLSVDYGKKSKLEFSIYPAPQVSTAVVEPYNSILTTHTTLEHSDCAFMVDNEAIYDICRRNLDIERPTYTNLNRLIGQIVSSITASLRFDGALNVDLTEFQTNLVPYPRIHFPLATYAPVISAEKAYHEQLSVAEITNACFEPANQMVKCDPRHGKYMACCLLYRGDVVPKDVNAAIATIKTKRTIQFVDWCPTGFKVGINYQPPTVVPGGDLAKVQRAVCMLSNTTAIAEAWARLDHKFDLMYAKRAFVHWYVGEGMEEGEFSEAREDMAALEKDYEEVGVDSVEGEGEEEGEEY
Sequence of Tyrosine-protein kinase JAK1 (Homo sapiens) (P23458 whole entry, the tested form may be a part): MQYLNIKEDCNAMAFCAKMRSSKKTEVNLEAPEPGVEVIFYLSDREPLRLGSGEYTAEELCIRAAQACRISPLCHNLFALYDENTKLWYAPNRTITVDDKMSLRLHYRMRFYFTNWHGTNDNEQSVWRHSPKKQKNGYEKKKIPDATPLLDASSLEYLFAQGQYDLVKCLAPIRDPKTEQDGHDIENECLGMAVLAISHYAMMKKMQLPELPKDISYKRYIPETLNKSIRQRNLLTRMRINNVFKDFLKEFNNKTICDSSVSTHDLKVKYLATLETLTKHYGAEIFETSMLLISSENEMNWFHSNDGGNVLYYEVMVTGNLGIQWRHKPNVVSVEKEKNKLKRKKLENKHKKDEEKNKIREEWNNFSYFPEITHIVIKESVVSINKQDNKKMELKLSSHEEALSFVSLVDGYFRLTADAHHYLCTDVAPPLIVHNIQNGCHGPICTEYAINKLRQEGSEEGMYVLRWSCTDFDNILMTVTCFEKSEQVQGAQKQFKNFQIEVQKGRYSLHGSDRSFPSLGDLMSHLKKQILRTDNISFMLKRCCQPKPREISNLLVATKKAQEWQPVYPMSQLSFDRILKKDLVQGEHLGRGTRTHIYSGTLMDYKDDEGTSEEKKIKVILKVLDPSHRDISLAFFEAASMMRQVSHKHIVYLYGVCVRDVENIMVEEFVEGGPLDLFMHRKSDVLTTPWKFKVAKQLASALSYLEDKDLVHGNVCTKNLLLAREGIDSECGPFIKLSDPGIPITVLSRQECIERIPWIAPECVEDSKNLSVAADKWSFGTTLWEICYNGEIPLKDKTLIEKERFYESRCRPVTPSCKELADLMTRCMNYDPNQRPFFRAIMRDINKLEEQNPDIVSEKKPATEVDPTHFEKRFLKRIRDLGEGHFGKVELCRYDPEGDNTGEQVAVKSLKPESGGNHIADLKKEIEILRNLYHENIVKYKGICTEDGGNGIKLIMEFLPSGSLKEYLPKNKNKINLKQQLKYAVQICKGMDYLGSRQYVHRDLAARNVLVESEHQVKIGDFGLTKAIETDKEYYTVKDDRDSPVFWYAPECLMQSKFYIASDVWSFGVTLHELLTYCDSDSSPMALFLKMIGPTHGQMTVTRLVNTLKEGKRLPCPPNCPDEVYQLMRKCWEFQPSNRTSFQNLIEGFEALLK
Sequence of Glycogen synthase kinase-3 beta (Homo sapiens) (P49841 whole entry, looked up): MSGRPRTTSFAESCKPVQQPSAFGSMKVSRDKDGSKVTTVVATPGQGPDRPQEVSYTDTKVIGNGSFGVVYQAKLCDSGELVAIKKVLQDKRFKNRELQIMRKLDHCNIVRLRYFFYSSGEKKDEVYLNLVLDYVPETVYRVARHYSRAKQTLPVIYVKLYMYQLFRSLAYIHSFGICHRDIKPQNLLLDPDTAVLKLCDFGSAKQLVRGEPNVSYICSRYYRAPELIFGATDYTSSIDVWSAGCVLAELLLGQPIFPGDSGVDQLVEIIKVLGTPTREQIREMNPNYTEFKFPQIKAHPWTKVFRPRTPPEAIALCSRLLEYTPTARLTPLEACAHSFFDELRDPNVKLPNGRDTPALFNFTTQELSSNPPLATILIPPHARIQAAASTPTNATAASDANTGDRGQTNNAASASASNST

On to `C=CC(=O)Nc1ccccc1Nc1nc(Nc2ccc(N3CCN(CCOCCOCCOCCNC(=O)CCCC[C@@H]4SC[C@@H]5NC(=O)N[C@@H]54)CC3)cc2)ncc1Cl`, for which the outcome in assay [1], in assay [2], in [3], in assay [4], in assay [5] and in assay [6] was Active. The result in assay [7], in assay [8], in assay [9], in [10], in assay [11] and in [12] was Active. Further, the result in assay [13], in assay [14] and in assay [15] was Active.
Regarding `C=CC(=O)Nc1ccccc1Nc1nc(Nc2ccc(N3CCN(C)CC3)cc2)ncc1Cl`, the inhibition in [16] is -5.7%; in assay [17], 2.6%; in [18] it was 45.1%.
Consider `COc1cc(O)c2c(c1)/C=C/C[C@H](O)[C@H](O)C(=O)/C=C\C[C@H](C)OC2=O`, for which the Activity in assay [19] worked out at 3%.

For orientation: inhibition means the change of the read-out against control, counted positive when it falls.
